Measured values published in ChEMBL document CHEMBL5042484, “Design of SARS-CoV-2 PLpro Inhibitors for COVID-19 Antiviral Therapy Leveraging Binding Cooperativity” (J Med Chem, 2022).
Calls of active or inactive are those of the source. No cut-off for these calls is given here.

Key:
[1] = Binding affinity to […] sensor chip immobilized His-tagged SARS-CoV-2 PLpro assessed as equilibrium dissociation constant by surface plasmon resonance analysis; parameters: species or system Severe acute respiratory syndrome coronavirus 2
[2] = tested on: Severe acute respiratory syndrome coronavirus 2; experiment: Inhibition of SARS-CoV-2 PLpro assessed as viral PLpro-mediated deubiquitination using Ub-AMC as substrate at 30 uM preincubated for 10 mins followed by substrate addition measured for 15 mins by fluorescence plate reader assay
In short: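 Run like the RLRGG-AMC PLpro assay (HEPES pH 7.5 buffer, 10 min preincubation, 15 min fluorescence read), but with 80 nM PLpro and 0.5 µM Ub-AMC as substrate.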

[3] = tested on: Severe acute respiratory syndrome coronavirus 2; experiment: Inhibition of SARS-CoV-2 PLpro assessed as viral PLpro-mediated deISGylation using ISG-15-AMC as substrate at 30 uM preincubated for 10 mins followed by substrate addition measured for 15 mins by fluorescence plate reader assay
In short: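 Run like the RLRGG-AMC PLpro assay (HEPES pH 7.5 buffer, 10 min preincubation, 15 min fluorescence read), but with 4 nM PLpro and 0.5 µM ISG15-AMC as substrate.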

A549 [4] = experiment: Cytotoxicity against human A549 cells overexpressing ACE2 receptor assessed as cell viability at < 30 uM incubated for 48 hrs by Cell Titer-Glo luminescent assay; assay type: toxicity, cell-based; conditions: a549, 48 h
A549 [5] = experiment: Cytotoxicity against human A549 cells overexpressing ACE2 receptor assessed as cell viability at 100 uM incubated for 48 hrs by Cell Titer-Glo luminescent assay; assay type: toxicity, cell-based; conditions: a549, 48 h
A549 [6] = experiment: Cytotoxicity against human A549 cells overexpressing ACE2 receptor assessed as cell viability at <50 uM incubated for 48 hrs by Cell Titer-Glo luminescent assay; assay type: toxicity, cell-based; conditions: a549, 48 h
[7] = Inhibition of SARS-CoV-2 PLpro using Z-RLRGG-AMC as substrate preincubated for 10 mins followed by substrate addition measured for 15 mins by fluorescence plate reader assay; parameters: species or system Severe acute respiratory syndrome coronavirus 2
[8] = Inhibition of SARS-CoV-2 PLpro; parameters: species or system Severe acute respiratory syndrome coronavirus 2
[9] = Drug concentration in C57BL/6J mouse plasma at 50 mg/kg, ip measured from 0.5 to 5 hrs by analytical analysis; assay type: ADME, organism-based; conditions: in vivo, time 0.5-5 hrs
A549 [10] = experiment: Cytotoxicity against human A549 cells overexpressing ACE2 receptor assessed as cell viability at <10 uM incubated for 48 hrs by Cell Titer-Glo luminescent assay; assay type: toxicity, cell-based; conditions: a549, 48 h

## Cc1ccc(NC2CNC2)cc1C(=O)N[C@H](C)c1cccc(-c2ccc(CNC3CCCC3)s2)c1
[1]
  Kd: 0.235 µM
[2]
  inhibition: Active
[3]
  inhibition: Active
A549 [4]
  Activity: Non-Toxic
A549 [5]
  Activity: Toxic
A549 [6]
  Activity: Non-Toxic

## CNC(=O)C[C@@H](NC(=O)c1cc(N(C)C2CNC2)ccc1C)c1cccc2ccccc12
[7]
  IC50: Not Active
[1]
  Kd: > 1000 µM

## COC(=O)/C=C/CNC(=O)CNC(=O)[C@H](CN)NC(=O)[C@H](CCc1nc2ccccc2s1)NC(C)=O
[8]
  IC50: 50 µM

## Cc1ccc(NC2CNC2)cc1C(=O)N[C@H](C)c1cccc(-c2ccc(CN3CCCC3)s2)c1
[2]
  inhibition: Active
[3]
  inhibition: Active
A549 [4]
  Activity: Non-Toxic
A549 [5]
  Activity: Toxic
[9]
  concentration: 12 µM
A549 [10]
  Activity: Non-Toxic

## Cc1ccc(NC2CNC2)cc1C(=O)N[C@H](C)c1cccc2ccccc12
[2]
  inhibition: Active
[3]
  inhibition: Active

## Cc1ccc(NC2CNC2)cc1C(=O)N[C@H](C)c1cccc(-c2cccs2)c1 (single isomer, unassigned)
[2]
  inhibition: Active
[3]
  inhibition: Active

## Cc1ccc(N)cc1C(=O)N[C@H](CCO)c1cccc2ccccc12
[7]; read-out: IC50
  IC50: 100 µM

## Cc1ccc(N)cc1C(=O)N[C@H](C)c1cccc2ccccc12
[2]
  inhibition: Active
[3]
  inhibition: Active

## COC(=O)/C=C/CNC(=O)CNC(=O)[C@H](CN)NC(=O)[C@H](CCc1ccc(O)cc1)NC(C)=O
[8]
  IC50: 50 µM
